AHR act = activators of human aryl hydrocarbon receptor; P35869; actives 2.5% (n = 320,000); AID 2796; AHR-responsive luciferase reporter cells, luminescence; activation, % at 5 µM; in the data active means activation above about 47%;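 further: 0% = vehicle wells and 100% = reference agonist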
PolyA inhibitor = yeast polyadenylation inhibition | activity score, % at 12 µM | AID 1875 | S. cerevisiae SKY197-pL101 polyadenylation reporter, beta-gal luminescence; efflux-impaired pdr1/pdr3 knockout yeast; score 100 = 6 SD above DMSO | actives 0.02% (n = 300,000);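 active means lowest replicate activity score at least 50, where 100 means six control SD above control mean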;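 further: yeast exposed to compound for 9 h at 30 °C; higher score means more reporter readthrough which indicates perturbed polyadenylation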
STAT3 act = activators of IL-6 induced STAT3 signaling | activation (% of control), % at 5.6 µM | actives 0.91% (n = 190,000) | U3A cells, IL-6 STAT3-luciferase reporter, luminescence; 100% = signal with IL-6 EC80 alone;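 active means activation above the screen-wide mean of compound activation plus 3 SD, cut at about 130% in these data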;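 further: 0% = background luminescence of wells with medium and substrate only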
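Material: human STAT1-deficient U3A cells with stable STAT3-luciferase reporter / Probe or stimulus: IL-6 stimulus at 33 ng/mL final / Schedule: 1 h compound pre-exposure, 6 h IL-6 stimulation, 37 °C / Technique: luminescence / Read-out basis: percent of IL-6-only median luminescence / Control set: IL-6-only high control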
PERK inhibitor = human PERK inhibition, primary cell-based screen; actives 0.17% (n = 220,000); Q9NZJ5; CHO PERK-DD fusion, SEAP luminescence translation reporter; AID 1416; inhibition, % at 5.6 µM;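 active means inhibition above the mean inhibition of all tested compounds plus 3 SD, set separately per screening campaign, cut at about 2.9% in these data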;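 further: PERK kinase domain activated by AP20187 dimerizer at 100 nM; 0% = DMSO with dimerizer and 100% = rapamycin at 8.4 µM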
Target sequence (Q9NZJ5 whole entry, looked up, the tested form may be a part): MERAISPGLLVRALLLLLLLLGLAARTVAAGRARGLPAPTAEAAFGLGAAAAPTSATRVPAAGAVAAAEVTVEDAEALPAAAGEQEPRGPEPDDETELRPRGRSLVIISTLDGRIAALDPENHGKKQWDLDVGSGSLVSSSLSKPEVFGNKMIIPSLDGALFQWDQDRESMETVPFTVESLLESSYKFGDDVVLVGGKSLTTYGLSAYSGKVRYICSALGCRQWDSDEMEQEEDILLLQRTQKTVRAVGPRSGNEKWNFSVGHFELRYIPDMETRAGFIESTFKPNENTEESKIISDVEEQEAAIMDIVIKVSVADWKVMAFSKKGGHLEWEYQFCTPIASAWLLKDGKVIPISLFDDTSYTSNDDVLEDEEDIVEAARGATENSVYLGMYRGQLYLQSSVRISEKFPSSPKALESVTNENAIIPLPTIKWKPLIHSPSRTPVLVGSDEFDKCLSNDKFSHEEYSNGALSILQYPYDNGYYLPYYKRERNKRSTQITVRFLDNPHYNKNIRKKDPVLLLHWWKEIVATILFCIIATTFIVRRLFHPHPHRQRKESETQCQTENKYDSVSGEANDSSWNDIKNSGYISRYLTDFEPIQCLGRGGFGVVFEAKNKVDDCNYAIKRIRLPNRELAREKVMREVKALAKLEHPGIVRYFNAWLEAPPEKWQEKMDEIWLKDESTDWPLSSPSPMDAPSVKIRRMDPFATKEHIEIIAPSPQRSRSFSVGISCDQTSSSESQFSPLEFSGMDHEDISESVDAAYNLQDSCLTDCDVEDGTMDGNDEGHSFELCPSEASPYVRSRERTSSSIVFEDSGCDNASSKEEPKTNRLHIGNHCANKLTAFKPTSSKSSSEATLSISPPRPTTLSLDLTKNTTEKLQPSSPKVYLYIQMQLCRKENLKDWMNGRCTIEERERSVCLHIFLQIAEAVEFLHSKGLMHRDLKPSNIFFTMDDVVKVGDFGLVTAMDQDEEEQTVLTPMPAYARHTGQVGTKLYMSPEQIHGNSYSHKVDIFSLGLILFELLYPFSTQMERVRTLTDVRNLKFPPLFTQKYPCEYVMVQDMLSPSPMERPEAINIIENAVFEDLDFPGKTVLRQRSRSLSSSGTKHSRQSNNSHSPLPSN
Hsp70 activator = transcriptional activators of Hsp70. activation, % at 10 µM. actives 0.04% (n = 200,000). HeLa Hsp70 promoter luciferase reporter, luminescence; scaled: vehicle 0, proteasome-inhibitor control 100%;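 active means activation above the mean across all tested compounds plus 3 SD, cutoff set per campaign, cut at about 5.5% in these data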;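 further: 100% = MG132 at 30 µM as the positive control and 0% = DMSO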
HSF1 inh = HSF1 inhibition; NIH3T3-HGL HSE-luciferase, MG132-induced, luminescence 8 h; hits give low values; activity change, negative = inhibition, % at 7.5 µM (by protocol); actives 0.77% (n = 300,000); AID 2098;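 active means more than half of replicate wells show activity change below -50%, luminescence cut by over half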;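 further: luciferase reports HSF-1 transcriptional activity via heat shock element; 0% = median of DMSO wells and -100% = zero luminescence signal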
* hit, by the source's call. An excerpt weighted towards active compounds, which were near 3.6% of everything screened.

How did COc1ccccc1NC(=S)Nc1ccccn1 do in these assays?
AHR act: 116.7*; PolyA inhibitor: -7.4; STAT3 act: 91.9; PERK inhibitor: 1.2; Hsp70 activator: 0.6; HSF1 inh: 10.9

Results for COc1cccc(-n2c([S-])c(C(=O)Nc3ccc(S(=O)(=O)N4CCOCC4)cc3)[n+]3cc(C(N)=O)ccc23)c1 ?
AHR act: 64.5*; PolyA inhibitor: 12.5; PERK inhibitor: 0.3; HSF1 inh: -4.1

What do the screens show for `NNC(=O)COc1ccc2oc3c(c2c1)CCCC3`?
AHR act: 68.5*; PolyA inhibitor: 7.1; HSF1 inh: 0.8

What do the screens show for `COC(=O)[C@]1(Cc2ccccc2)N[C@H](c2ccc(-c3ccc4c(c3)OCO4)cc2)[C@@H]2C(=O)N(C)C(=O)[C@@H]21`?
AHR act: 22.5; PolyA inhibitor: -18.7; HSF1 inh: -4.0

How did Nc1cc(-c2ccc(Br)cc2)nc2cc(-c3ccccc3)nn12 do in these assays?
AHR act: 2.6; PolyA inhibitor: -19.7; STAT3 act: 87.9; PERK inhibitor: 1.1; Hsp70 activator: -0.2; HSF1 inh: 22.3

What do the screens show for `COc1ccc(NC(=O)C(=O)NCCCO)cc1Cl`?
AHR act: 61.6*; PolyA inhibitor: 0.3; STAT3 act: 91.1; PERK inhibitor: 0.9; Hsp70 activator: -0.2; HSF1 inh: 4.5

How did O=C(CN1C(=O)c2cccc3cccc1c23)NC1CCCC1 do in these assays?
AHR act: 6.2; PolyA inhibitor: 9.2; HSF1 inh: -5.3

What do the screens show for `CCOCc1nnc(NC(=O)c2ccc3c(c2)OCO3)s1`?
AHR act: 121.7*; PolyA inhibitor: -0.2; HSF1 inh: 7.4

Results for CCCOc1ccc(C(=O)N2CCN(Cc3ccc4c(c3)OCO4)CC2)cc1 ?
AHR act: 8.8; PolyA inhibitor: -31.4; HSF1 inh: 3.5

What do the screens show for `COc1cccc(OC)c1C(=O)Nc1ccc2c(c1)Cc1ccccc1-2`?
AHR act: 74.8*; PolyA inhibitor: -4.3; STAT3 act: 92.8; PERK inhibitor: 0.2; Hsp70 activator: 1.3; HSF1 inh: 28.9

What do the screens show for `CNC(=S)NNC(=O)c1sc(-c2cc(C)on2)nc1C`?
AHR act: 73.9*; PolyA inhibitor: -8.6; PERK inhibitor: -0.3; HSF1 inh: 3.1

What do the screens show for `CC1CN(CCOc2ccccc2C(C)C)CC(C)O1` (configuration not stated)?
AHR act: -0.6; PolyA inhibitor: -13.0; HSF1 inh: -1.9

How did CCc1nn(CC(=O)N2CCN(c3ccc(F)cc3)CC2)c(=O)c2cc3occc3n12 do in these assays?
AHR act: -1.3; PolyA inhibitor: 2.9; HSF1 inh: 0.9

What do the screens show for `COc1cccc2c1OCC(C(=O)Nc1nccs1)=C2`?
AHR act: 39.9; PolyA inhibitor: -9.1; HSF1 inh: 12.7

Results for COc1ccc(N(CC(=O)NCCC2=CCCCC2)S(=O)(=O)c2c(C)[nH]c(=O)[nH]c2=O)cc1 ?
AHR act: -0.6; PolyA inhibitor: -4.7; PERK inhibitor: -1.9; HSF1 inh: 1.8

What do the screens show for `COc1ccc(Br)cc1/C=N/NC(=O)c1ccc(COc2ccc3c(c2)CCC3)o1`?
AHR act: 62.0*; PolyA inhibitor: -9.1; STAT3 act: 107.9; PERK inhibitor: 0.9; Hsp70 activator: 0.1; HSF1 inh: 17.3

How did CC(C)n1cc(/C=C2/NC(=O)N(c3cccc(Cl)c3)C2=O)c2ccccc21 do in these assays?
AHR act: 63.3*; PolyA inhibitor: 3.8; STAT3 act: 101.0; PERK inhibitor: -0.7; Hsp70 activator: -0.3; HSF1 inh: -0.6

How did COc1cc(CNCc2cc(OC)ccc2OC)cc(OC)c1 do in these assays?
AHR act: 9.0; PolyA inhibitor: 0.6; HSF1 inh: -3.3

Results for COc1cc(CCC(=O)OCC(=O)NCCc2ccc(S(N)(=O)=O)cc2)cc(OC)c1OC ?
AHR act: -1.0

What do the screens show for `O=C(Nc1ccc2c(c1)OCCO2)c1ccc2ccccc2n1`?
AHR act: 51.8*; STAT3 act: 130.3; PERK inhibitor: 1.1; Hsp70 activator: -0.1

Results for CN(C)S(=O)(=O)N1CCC(Oc2ccc(C(=O)N3C[C@@H]4CCC[C@H]3C4)cc2)CC1 ?
AHR act: -3.2; PolyA inhibitor: 1.7; HSF1 inh: -1.7

How did COc1ccc(NC(=O)C(=O)NCCO)cc1Cl do in these assays?
AHR act: 59.0*; PolyA inhibitor: -7.4; STAT3 act: 97.9; PERK inhibitor: 0.8; Hsp70 activator: -0.2; HSF1 inh: -0.6

What do the screens show for `c1ccc(COc2ccc(OCCn3cncn3)cc2)cc1`?
AHR act: 10.2; PolyA inhibitor: 0.9; STAT3 act: 105.9; PERK inhibitor: 1.5; Hsp70 activator: 0.1; HSF1 inh: 10.5

Results for CCOc1cccc2sc(NC(=O)CCS(=O)(=O)c3ccccc3)nc12 ?
AHR act: 57.1*; PolyA inhibitor: 3.0; HSF1 inh: 2.1

Results for O=C(O)c1ccccc1/C=N/NC(=S)NCc1ccccc1 ?
AHR act: 1.3; PolyA inhibitor: -6.4; PERK inhibitor: 0.3; HSF1 inh: -5.3

What do the screens show for `CNC(=O)c1c(NC(=O)CCS(=O)(=O)c2ccc(C)cc2)sc2c1CCN(C(=O)OC)C2`?
AHR act: -0.1; PolyA inhibitor: -5.9; HSF1 inh: 0.2

Results for CCSCCOC(=O)C1=C(C)NC2=C(C(=O)CCC2)C1c1coc2ccccc2c1=O (configuration not stated) ?
AHR act: 23.3; PolyA inhibitor: -15.7; STAT3 act: 144.5*; PERK inhibitor: -1.3; Hsp70 activator: 0.1; HSF1 inh: 11.5

What do the screens show for `c1ccc(Oc2cccc(OCCn3cncn3)c2)cc1`?
AHR act: -0.4; PolyA inhibitor: -4.3; STAT3 act: 102.5; PERK inhibitor: 1.4; Hsp70 activator: -0.3; HSF1 inh: -57.4*

How did N=c1c2c3c(sc2ncn1Nc1ccccc1)CCC3 do in these assays?
AHR act: 68.4*; PolyA inhibitor: 6.3; PERK inhibitor: 0.3; HSF1 inh: -7.8

Results for Cc1csc2ncc(C(=O)NCc3ccccc3Cl)c(=O)n12 ?
AHR act: 45.3; PolyA inhibitor: 11.2; STAT3 act: 101.8; PERK inhibitor: -0.3; Hsp70 activator: -0.1; HSF1 inh: 5.4

Results for CCCCn1c(N)c(N(CCOC)C(=O)c2nn(CC)c(=O)c3ccccc23)c(=O)[nH]c1=O ?
AHR act: 32.0; PolyA inhibitor: 1.5; HSF1 inh: -10.4
